Results reported in ChEMBL document CHEMBL1138564, “Microwave-induced synthesis and anti-microbial activities of 7,10,11,12-tetrahydrobenzo[c]acridin-8(9H)-one derivatives” (2009).
≈ marks a conversion by molar mass, not a printed value. Calls of active or inactive are those of the source. No cut-off for these calls is given here.

Assays:
[1] = system: Penicillium chrysogenum; assay: Antimicrobial activity against Penicillium chrysogenum NCIM 707 after 72 hrs by serial dilution method; assay type: functional; conditions: NCIM 707, 72 h
In short: (§1)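 MIC by broth dilution in Sabouraud's dextrose broth, only for fungi sensitive in disc diffusion. Two-fold serial dilutions of compounds are made in 1 ml broth per tube, range 3.9 to 1000. Inoculated tubes are incubated at 27 °C for 72 h.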

[2] = system: Salmonella typhimurium; assay: Antimicrobial activity against Salmonella Typhimurium NCIM 2501 after 24 hrs by serial dilution method; assay type: functional, Salmonella enterica subsp. enterica serovar Typhimurium; conditions: Salmonella enterica, NCIM 2501, 24 h
[3] = system: Pseudomonas aeruginosa; assay: Antimicrobial activity against Pseudomonas aeruginosa NCIM 2200 after 24 hrs by serial dilution method; assay type: functional; conditions: NCIM 2200, 24 h
In short: (§2)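 Broth dilution MIC in nutrient broth, run only for organisms found sensitive in disc diffusion. Compounds are two-fold serially diluted in 1 ml sterile broth per tube, spanning 3.9 to 1000. Inoculated tubes are incubated at 37 °C for 24 h.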

[4] = system: Aspergillus fumigatus; assay: Antimicrobial activity against Aspergillus fumigatus NCIM 902 after 72 hrs by serial dilution method; assay type: functional; conditions: NCIM 902, 72 h; in short: as §1
[5] = system: Staphylococcus; assay: Antimicrobial activity against Staphylococcus albus NCIM 2178 at 500 ug/disk after 24 hrs by disk diffusion method; assay type: functional; conditions: NCIM 2178, 24 h, read-out: DIZ
In short: (§3)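 Disc diffusion. 100 µl of bacterial suspension at 10⁸ CFU/ml was spread on Mueller–Hinton agar. Discs loaded with test compound dissolved in DMSO were placed on the lawn, with a DMSO-only disc as negative control. Plates were incubated at 37 °C for 24 h, and the inhibition zone diameter was measured.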

[6] = system: Rhodotorula mucilaginosa; assay: Antimicrobial activity against Rhodotorula rubra NCIM 3174 after 72 hrs by serial dilution method; assay type: functional; conditions: NCIM 3174, 72 h
In short: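 MIC by broth dilution in Sabouraud's dextrose broth, run only on fungi found sensitive in the disc assay. Twofold serial dilutions were made in 1 ml broth per tube, covering 3.9 to 1000. Inoculated tubes were incubated at 27 °C for 72 h.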

[7] = system: Lipomyces lipofer; assay: Antimicrobial activity against Lipomyces lipofer NCIM 3252 after 72 hrs by serial dilution method; assay type: functional; conditions: NCIM 3252, 72 h; in short: as §1
[8] = system: Proteus vulgaris; assay: Antimicrobial activity against Proteus vulgaris NCIM 2027 after 24 hrs by serial dilution method; assay type: functional; conditions: NCIM 2027, 24 h; in short: as §2
[9] = system: Aliivibrio fischeri; assay: Antimicrobial activity against Vibrio fischeri NCIM 2154 after 24 hrs by serial dilution method; assay type: functional; conditions: NCIM 2154, 24 h
[10] = system: Aspergillus niger; assay: Antimicrobial activity against Aspergillus niger NCIM 902 at 1000 ug/disk after 72 hrs by disk diffusion method; assay type: functional; conditions: NCIM 1196, 72 h, in the assay text read “NCIM 1196” for “NCIM 902”, read-out: DIZ
In short: (§4)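 Disc diffusion on Sabouraud's dextrose agar. 100 µl of fungal suspension at 10⁶ CFU/ml is spread on the plate. Discs carry test compounds at two loadings in DMSO; DMSO alone is the negative control. Clotrimazole disc is the positive reference. Plates are incubated at 27 °C for 72 h, and the zone of inhibition diameter is measured.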

[11] = system: Aspergillus parasiticus; assay: Antimicrobial activity against Aspergillus parasiticus NCIM 904 at 1000 ug/disk after 72 hrs by disk diffusion method; assay type: functional; conditions: NCIM 904, 72 h, read-out: DIZ; in short: as §4
[12] = system: Rhodococcus corynebacterioides; assay: Antimicrobial activity against Corynebacterium rubrum NCIM 2252 after 24 hrs by serial dilution method; assay type: functional; conditions: Rhodococcoides corynebacterioides, NCIM 2252, 24 h; in short: as §2
[13] = system: Bacillus cereus; assay: Antimicrobial activity against Bacillus cereus NCIM 2155 after 24 hrs by serial dilution method; assay type: functional; conditions: NCIM 2155, 24 h; in short: as §2
[14] = system: Bacillus subtilis; assay: Antimicrobial activity against Bacillus subtilis NCIM 2063 at 1000 ug/disk after 24 hrs by disk diffusion method; assay type: functional; conditions: NCIM 2063, 24 h, read-out: DIZ
In short: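 Disc diffusion on Mueller–Hinton agar. 100 µl of bacterial suspension at 10⁸ CFU/ml is spread on the plate. Discs carry test compounds at two loadings, dissolved in DMSO; DMSO alone serves as negative control. Ofloxacin disc is the positive reference. Plates are incubated at 37 °C for 24 h, and the inhibition zone diameter is measured.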

[15] = system: Staphylococcus; assay: Antimicrobial activity against Staphylococcus albus NCIM 2178 after 24 hrs by serial dilution method; assay type: functional; conditions: NCIM 2178, 24 h
[16] = system: Salmonella typhimurium; assay: Antimicrobial activity against Salmonella Typhimurium NCIM 2501 at 500 ug/disk after 24 hrs by disk diffusion method; assay type: functional, Salmonella enterica subsp. enterica serovar Typhimurium; conditions: Salmonella enterica, NCIM 2501, 24 h; read-out: DIZ; in short: as §3
[17] = system: Aspergillus niger; assay: Antimicrobial activity against Aspergillus niger NCIM 902 at 500 ug/disk after 72 hrs by disk diffusion method; assay type: functional; conditions: NCIM 1196, 72 h, in the assay text read “NCIM 1196” for “NCIM 902”, read-out: DIZ; in short: as §4
[18] = system: Aspergillus fumigatus; assay: Antimicrobial activity against Aspergillus fumigatus NCIM 902 at 500 ug/disk after 72 hrs by disk diffusion method; assay type: functional; in short: as §4
[19] = system: Bacillus subtilis; assay: Antimicrobial activity against Bacillus subtilis NCIM 2063 after 24 hrs by serial dilution method; assay type: functional; conditions: NCIM 2063, 24 h; in short: as §2
[20] = system: Aspergillus niger; assay: Antimicrobial activity against Aspergillus niger NCIM 902 after 72 hrs by serial dilution method; assay type: functional; conditions: NCIM 1196, 72 h, in the assay text read “NCIM 1196” for “NCIM 902”; in short: as §1
[21] = system: Lipomyces lipofer; assay: Antimicrobial activity against Lipomyces lipofer NCIM 3252 at 1000 ug/disk after 72 hrs by disk diffusion method; assay type: functional; conditions: NCIM 3252, 72 h, read-out: DIZ; in short: as §4
[22] = system: Klebsiella aerogenes; assay: Antimicrobial activity against Klebsiella aerogenes NCIM 2239 after 24 hrs by serial dilution method; assay type: functional; conditions: NCIM 2239, 24 h; in short: as §2

| SMILES | MIC [1] [µg/mL] | MIC [2] [µg/mL] | MIC [3] [µg/mL] | zone of inhibition at 500 µg/disc [5] [mm] | MIC [6] [µg/mL] | MIC [7] [µg/mL] | MIC [8] [µg/mL] | MIC [9] [µg/mL] | zone of inhibition at 1000 µg/disc [10] [mm] | zone of inhibition at 1000 µg/disc [11] [mm] | MIC [12] [µg/mL] | MIC [13] [µg/mL] | zone of inhibition at 1000 µg/disc [14] [mm] | MIC [15] [µg/mL] | zone of inhibition at 500 µg/disc [16] [mm] | zone of inhibition at 500 µg/disc [17] [mm] | MIC [19] [µg/mL] | MIC [20] [µg/mL] | zone of inhibition at 1000 µg/disc [21] [mm] | MIC [22] [µg/mL] | further results |
| --- | --- | --- | --- | --- | --- | --- | --- | --- | --- | --- | --- | --- | --- | --- | --- | --- | --- | --- | --- | --- | --- |
| O=C1CCCC2=C1C(c1ccc(Cl)cc1)c1ccc3ccccc3c1N2 (stereo not drawn) | 125 (≈ 347 µM) | 62.5 (≈ 174 µM) | 62.5 (≈ 174 µM) | 8 | 3.9 (≈ 10.8 µM) | 125 (≈ 347 µM) | 125 (≈ 347 µM) | 62.5 (≈ 174 µM) | 8 | 12 | 125 (≈ 347 µM) | 15.6 (≈ 43.4 µM) | 12 | 62.5 (≈ 174 µM) | 9 | 8 | 31.2 (≈ 86.7 µM) | 62.5 (≈ 174 µM) | 9 | 125 (≈ 347 µM) | MIC [4]: 62.5 µg/mL (≈ 174 µM); zone of inhibition at 500 µg/disc ([18]; NCIM 902, 72 h, read-out: DIZ): 8 mm |
| CC1(C)CC(=O)C2=C(C1)Nc1c(ccc3ccccc13)C2c1ccc(O)cc1 (stereo not drawn) | 125 (≈ 338 µM) | 31.2 (≈ 84.4 µM) | 62.5 (≈ 169 µM) | 7 | 3.9 (≈ 10.6 µM) | 62.5 (≈ 169 µM) | 125 (≈ 338 µM) | 125 (≈ 338 µM) | 10 | 14 | 62.5 (≈ 169 µM) | 31.2 (≈ 84.4 µM) | 10 | 125 (≈ 338 µM) | 9 | 8 | 62.5 (≈ 169 µM) | 62.5 (≈ 169 µM) | 10 | 31.2 (≈ 84.4 µM) | diameter of the inhibition zone (DIZ) [18]: inactive |
